Converted amounts (≈) assume the structure as drawn.
Tests used:
[1] = test system: Cutibacterium acnes; experiment: Antibacterial activity against drug-resistant Propionibacterium acnes SW10 after 48 hrs by broth microdilution method; type: functional
How it was run: (§1)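 Broth microdilution MIC in Wilkins-Chalgren broth without lysed horse blood, following CLSI anaerobe guidelines. Plates were held in anaerobic jars with atmosphere generators (O2 <0.1% by 2.5 h, CO2 >15% by 24 h) at 35 to 37°C for 48 h. Growth was read with an illuminated plate reader and magnifying mirror.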

[2] = test system: Cutibacterium acnes; experiment: Antibacterial activity against drug-resistant Propionibacterium acnes SW16 after 48 hrs by broth microdilution method; type: functional; how it was run: as §1
[3] = test system: Cutibacterium acnes; experiment: Antibacterial activity against drug-resistant Propionibacterium acnes SW17 after 48 hrs by broth microdilution method; type: functional; how it was run: as §1
[4] = test system: Cutibacterium acnes; experiment: Antibacterial activity against drug-resistant Propionibacterium acnes SW26 after 48 hrs by broth microdilution method; type: functional; how it was run: as §1
[5] = test system: Cutibacterium acnes; experiment: Antibacterial activity against drug-resistant Propionibacterium acnes D-04/97 after 48 hrs by broth microdilution method; type: functional; how it was run: as §1
[6] = test system: Cutibacterium acnes; experiment: Antibacterial activity against drug-resistant Propionibacterium acnes OK8/97 after 48 hrs by broth microdilution method; type: functional; how it was run: as §1
[7] = test system: Cutibacterium acnes; experiment: Antibacterial activity against drug-resistant Propionibacterium acnes EG7NS after 48 hrs by broth microdilution method; type: functional; how it was run: as §1
[8] = test system: Cutibacterium acnes; experiment: Antibacterial activity against drug-resistant Propionibacterium acnes EG13NS after 48 hrs by broth microdilution method; type: functional; how it was run: as §1
[9] = test system: Propionibacterium granulosum; experiment: Antibacterial activity against drug-resistant Propionibacterium granulosum NCTC-11865 after 48 hrs by broth microdilution method; type: functional; details: Cutibacterium granulosum, NCTC-11865, 48 h; how it was run: as §1
[10] = test system: Cutibacterium acnes; experiment: Antibacterial activity against drug-resistant Propionibacterium acnes SW11 after 48 hrs by broth microdilution method; type: functional; how it was run: as §1
[11] = test system: Cutibacterium acnes; experiment: Antibacterial activity against drug-resistant Propionibacterium acnes EG3NS after 48 hrs by broth microdilution method; type: functional; how it was run: as §1
[12] = test system: Cutibacterium acnes; experiment: Antibacterial activity against drug-resistant Propionibacterium acnes SW3CD after 48 hrs by broth microdilution method; type: functional; how it was run: as §1
[13] = test system: Cutibacterium acnes; experiment: Antibacterial activity against drug-resistant Propionibacterium acnes P95 after 48 hrs by broth microdilution method; type: functional; how it was run: as §1
[14] = test system: Cutibacterium acnes; experiment: Antibacterial activity against drug-resistant Propionibacterium acnes FG7E after 48 hrs by broth microdilution method; type: functional; how it was run: as §1
[15] = test system: Cutibacterium acnes; experiment: Antibacterial activity against drug-resistant Propionibacterium acnes GE4E after 48 hrs by broth microdilution method; type: functional; how it was run: as §1
[16] = test system: Cutibacterium acnes; experiment: Antibacterial activity against drug-resistant Propionibacterium acnes SP64E after 48 hrs by broth microdilution method; type: functional; how it was run: as §1
[17] = test system: Cutibacterium acnes; experiment: Antibacterial activity against drug-resistant Propionibacterium acnes SW101CDA after 48 hrs by broth microdilution method; type: functional; how it was run: as §1
[18] = test system: Cutibacterium acnes; experiment: Antibacterial activity against drug-resistant Propionibacterium acnes P:413 after 48 hrs by broth microdilution method; type: functional; how it was run: as §1
[19] = test system: Cutibacterium acnes; experiment: Antibacterial activity against drug-resistant Propionibacterium acnes P322:2 after 48 hrs by broth microdilution method; type: functional; how it was run: as §1
[20] = test system: Cutibacterium acnes; experiment: Antibacterial activity against drug-resistant Propionibacterium acnes EG7NS after 72 hrs; type: functional
How it was run: (§2)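 MBC for P. acnes followed MIC assays by standard methodology. Samples were plated on Wilkins-Chalgren agar, incubated anaerobically in GENbox jars at 35 to 37°C, and examined for growth after 72 h.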

[21] = test system: Cutibacterium acnes; experiment: Antibacterial activity against drug-resistant Propionibacterium acnes SW3CD after 72 hrs; type: functional; how it was run: as §2
[22] = test system: Cutibacterium acnes; experiment: Antibacterial activity against drug-resistant Propionibacterium acnes P95 after 72 hrs; type: functional; how it was run: as §2
[23] = test system: Cutibacterium acnes; experiment: MBC/MIC ratio of Propionibacterium acnes EG7NS; type: functional
How it was run: (§3)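 MIC by CLSI broth microdilution in Wilkins-Chalgren broth in anaerobic jars (O2 <0.1%, CO2 >15%), read after 48 h at 35–37°C on an illuminated plate reader. For MBC, samples were plated onto Wilkins-Chalgren agar and incubated anaerobically for 72 h at 35–37°C before growth was scored.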

[24] = test system: Cutibacterium acnes; experiment: MBC/MIC ratio of Propionibacterium acnes SW3CD; type: functional; how it was run: as §3
[25] = test system: Cutibacterium acnes; experiment: MBC/MIC ratio of Propionibacterium acnes P95; type: functional; how it was run: as §3
[26] = test system: Cutibacterium acnes; experiment: MBC/MIC ratio of Propionibacterium acnes SW101T; type: functional; how it was run: as §3
[27] = test system: Corynebacterium jeikeium; experiment: Antibacterial activity against Corynebacterium jeikeium after 48 hrs by broth microdilution method; type: functional
How it was run: (§4)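 Broth microdilution per CLSI in cation-adjusted Mueller-Hinton broth supplemented with 0.5% (vol/vol) Tween 80. Plates incubated at 35°C in ambient air for 44 to 48 h, then read visually. MICs in μg/ml; a geometric mean MIC was calculated across the corynebacterial strains.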

[28] = test system: Corynebacterium diphtheriae; experiment: Antibacterial activity against Corynebacterium diphtheriae after 48 hrs by broth microdilution method; type: functional; how it was run: as §4
[29] = test system: Corynebacterium amycolatum; experiment: Antibacterial activity against Corynebacterium amycolatum after 48 hrs by broth microdilution method; type: functional; how it was run: as §4
[30] = test system: Corynebacterium minutissimum; experiment: Antibacterial activity against Corynebacterium minutissimum after 48 hrs by broth microdilution method; type: functional; how it was run: as §4
[31] = test system: Staphylococcus epidermidis; experiment: Antibacterial activity against Staphylococcus epidermidis after 48 hrs by broth microdilution method; type: functional
[32] = test system: Staphylococcus aureus; experiment: Antibacterial activity against methicillin-susceptible Staphylococcus aureus after 48 hrs by broth microdilution method; type: functional
[33] = Antibacterial activity against Streptococcus dysgalactiae subsp. dysgalactiae after 48 hrs by broth microdilution method; type: functional
[34] = test system: Streptococcus equi subsp. zooepidemicus; experiment: Antibacterial activity against Streptococcus equi subsp. zooepidemicus after 48 hrs by broth microdilution method; type: functional
[35] = test system: Cutibacterium acnes; experiment: Antibacterial activity against drug-resistant Propionibacterium acnes P401:5 after 48 hrs by broth microdilution method; type: functional; how it was run: as §1
[36] = test system: Cutibacterium acnes; experiment: Antibacterial activity against drug-resistant Propionibacterium acnes P425:1 after 48 hrs by broth microdilution method; type: functional; how it was run: as §1
[37] = test system: Cutibacterium acnes; experiment: Antibacterial activity against drug-resistant Propionibacterium acnes P429:1 (SC) after 48 hrs by broth microdilution method; type: functional; how it was run: as §1
[38] = test system: Cutibacterium acnes; experiment: Antibacterial activity against drug-resistant Propionibacterium acnes P429:1 (BC) after 48 hrs by broth microdilution method; type: functional; how it was run: as §1
[39] = test system: Cutibacterium acnes; experiment: Antibacterial activity against drug-resistant Propionibacterium acnes SW54EA after 48 hrs by broth microdilution method; type: functional; how it was run: as §1
[40] = test system: Cutibacterium acnes; experiment: Antibacterial activity against drug-resistant Propionibacterium acnes SW101T after 48 hrs by broth microdilution method; type: functional; how it was run: as §1
[41] = test system: Cutibacterium acnes; experiment: Antibacterial activity against drug-resistant Propionibacterium acnes GE46EB after 48 hrs by broth microdilution method; type: functional; how it was run: as §1
[42] = test system: Streptococcus pyogenes; experiment: Antibacterial activity against Streptococcus pyogenes after 20 to 24 hrs by broth microdilution method
[43] = test system: Staphylococcus aureus; experiment: Antibacterial activity against methicillin-resistant Staphylococcus aureus after 20 to 24 hrs by broth microdilution method
[44] = test system: Propionibacterium granulosum; experiment: Antibacterial activity against drug-resistant Propionibacterium granulosum QK6/92 after 48 hrs by broth microdilution method
[45] = test system: Staphylococcus aureus; experiment: Antibacterial activity against borderline oxacillin-resistant Staphylococcus aureus after 20 to 24 hrs by broth microdilution method

SMILES: CCC[C@@H]1C[C@@H](C(=O)N[C@@H]([C@H]2O[C@H](SC)[C@H](O)[C@@H](O)[C@H]2O)[C@H](C)Cl)N(C)C1 [CLINDAMYCIN]
- MIC [1]: 0.125 µg/mL (≈ 0.294 µM)
- MIC [2]: ≤ 0.06 µg/mL
- MIC [3]: ≤ 0.06 µg/mL
- MIC [4]: ≤ 0.06 µg/mL
- MIC [5]: 0.125 µg/mL (≈ 0.294 µM)
- MIC [6]: 0.125 µg/mL (≈ 0.294 µM)
- MIC [7]: ≤ 0.06 µg/mL
- MIC [8]: ≤ 0.06 µg/mL
- MIC [9]: ≤ 0.06 µg/mL
- MIC [10]: 0.5 µg/mL (≈ 1.18 µM)
- MIC [11]: 0.25 µg/mL (≈ 0.588 µM)
- MIC [12]: 8 µg/mL (≈ 18.8 µM)
- MIC [13]: 0.5 µg/mL (≈ 1.18 µM)
- MIC [14]: ≥ 32 µg/mL
- MIC [15]: > 512 µg/mL
- MIC [16]: > 512 µg/mL
- MIC [17]: ≥ 512 µg/mL
- MIC [18]: ≤ 0.06 µg/mL
- MIC [19]: 4 µg/mL (≈ 9.41 µM)
- MBC [20]: > 32 µg/mL
- MBC [21]: > 32 µg/mL
- MBC [22]: 32 µg/mL (≈ 75.3 µM)
- Ratio [23]: >=533
- Ratio [24]: >4
- Ratio [25]: >64
- Ratio [26]: >2
- MIC [27]: 7.97 µg/mL (≈ 18.8 µM)
- MIC [28]: 7.97 µg/mL (≈ 18.8 µM)
- MIC [29]: 7.97 µg/mL (≈ 18.8 µM)
- MIC [30]: 7.97 µg/mL (≈ 18.8 µM)
- MIC [31]: 1.12 µg/mL (≈ 2.64 µM)
- MIC [32]: 1.16 µg/mL (≈ 2.73 µM)
- MIC [33]: 0.12 µg/mL (≈ 0.282 µM)
- MIC [34]: 0.11 µg/mL (≈ 0.259 µM)
- MIC [35]: 1 µg/mL (≈ 2.35 µM)
- MIC [36]: 512 µg/mL (≈ 1200 µM)
- MIC [37]: 4 µg/mL (≈ 9.41 µM)
- MIC [38]: 8 µg/mL (≈ 18.8 µM)
- MIC [39]: 32 µg/mL (≈ 75.3 µM)
- MIC [40]: 256 µg/mL (≈ 602 µM)
- MIC [41]: 512 µg/mL (≈ 1200 µM)
- MIC [42]: 0.07 µg/mL (≈ 0.165 µM)
- MIC [43]: 1.16 µg/mL (≈ 2.73 µM)
- MIC [44]: 1 µg/mL (≈ 2.35 µM)
- MIC [45]: 1.16 µg/mL (≈ 2.73 µM)

SMILES: CC[C@H]1OC(=O)[C@H](C)[C@@H](O[C@H]2C[C@@](C)(OC)[C@@H](O)[C@H](C)O2)[C@H](C)[C@@H](O[C@@H]2O[C@H](C)C[C@H](N(C)C)[C@H]2O)[C@](C)(O)C[C@@H](C)C(=O)[C@H](C)[C@@H](O)[C@]1(C)O [ERYTHROMYCIN]
- MIC [1]: ≤ 0.06 µg/mL
- MIC [2]: ≤ 0.06 µg/mL
- MIC [3]: ≤ 0.06 µg/mL
- MIC [4]: ≤ 0.06 µg/mL
- MIC [5]: ≤ 0.06 µg/mL
- MIC [6]: 0.125 µg/mL (≈ 0.17 µM)
- MIC [7]: ≤ 0.06 µg/mL
- MIC [8]: ≤ 0.06 µg/mL
- MIC [9]: 0.125 µg/mL (≈ 0.17 µM)
- MIC [10]: 0.125 µg/mL (≈ 0.17 µM)
- MIC [11]: ≤ 0.06 µg/mL
- MIC [12]: ≤ 0.06 µg/mL
- MIC [13]: 4 µg/mL (≈ 5.45 µM)
- MIC [14]: > 512 µg/mL
- MIC [15]: > 512 µg/mL
- MIC [16]: > 512 µg/mL
- MIC [17]: > 512 µg/mL
- MIC [18]: ≤ 0.06 µg/mL
- MIC [19]: > 512 µg/mL
- MBC [20]: > 32 µg/mL
- MBC [21]: 0.125 µg/mL (≈ 0.17 µM)
- MBC [22]: > 32 µg/mL
- Ratio [23]: >=533
- Ratio [24]: >=2
- Ratio [25]: >8
- MIC [27]: 1.47 µg/mL (≈ 2 µM)
- MIC [28]: 1.47 µg/mL (≈ 2 µM)
- MIC [29]: 1.47 µg/mL (≈ 2 µM)
- MIC [30]: 1.47 µg/mL (≈ 2 µM)
- MIC [31]: 3 µg/mL (≈ 4.09 µM)
- MIC [32]: 3.26 µg/mL (≈ 4.44 µM)
- MIC [33]: 0.09 µg/mL (≈ 0.123 µM)
- MIC [34]: 0.14 µg/mL (≈ 0.191 µM)
- MIC [35]: 2 µg/mL (≈ 2.73 µM)
- MIC [36]: > 512 µg/mL
- MIC [37]: 4 µg/mL (≈ 5.45 µM)
- MIC [38]: 2 µg/mL (≈ 2.73 µM)
- MIC [39]: > 512 µg/mL
- MIC [40]: > 512 µg/mL
- MIC [41]: > 512 µg/mL
- MIC [42]: 0.32 µg/mL (≈ 0.436 µM)
- MIC [43]: 3.26 µg/mL (≈ 4.44 µM)
- MIC [44]: 0.5 µg/mL (≈ 0.681 µM)
- MIC [45]: 3.26 µg/mL (≈ 4.44 µM)

Reference: ChEMBL document CHEMBL1143835, “Antipropionibacterial activity of BAL19403, a novel macrolide antibiotic” (2007)
